Experiment [1] addresses T1, Macrophage migration inhibitory factor (Homo sapiens, UniProt P14174).
T1 sequence (P14174 whole entry): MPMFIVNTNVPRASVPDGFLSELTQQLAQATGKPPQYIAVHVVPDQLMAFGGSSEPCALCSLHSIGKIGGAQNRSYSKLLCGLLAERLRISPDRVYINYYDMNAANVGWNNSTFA
Briefly: Inhibition of human MIF tautomerase activity. In outline:
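Wild-type human MIF (500 nM final) preincubated with compound for 2 h at room temperature over 24 nM–50 μM or 98–200 μM. Buffer: 50 mM potassium phosphate, 0.5 mM EDTA, pH 6, no detergent. Reaction started with 533 μM freshly made D-dopachrome methyl ester; end-point absorbance at 475 nm after 2 min. Triplicate runs; IC50 by nonlinear regression.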

Experiment [2] has as its target T1, Macrophage migration inhibitory factor. Briefly: Inhibition of human MIF tautomerase activity in presence of Triton X-100 as detergent. A digest of the protocol: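 Counter-screen for aggregation-based inhibition, with 0.1% v/v Triton X-100 in both buffer and enzyme stock. Wild-type human MIF (500 nM) preincubated with compound for 2 h at room temperature in 50 mM potassium phosphate, 0.5 mM EDTA, pH 6. 533 μM D-dopachrome methyl ester added; 475 nm end-point read at 2 min. IC50 by nonlinear regression.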

The target in experiment [3] is T2, Macrophage migration inhibitory factor (Homo sapiens) (UniProt P14174).
T2 sequence (whole entry): T1 sequence (P14174 whole entry)
Briefly: Inhibition of human MIF tautomerase activity at 200 uM. In outline: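 Wild-type human MIF (500 nM) preincubated with compound at 200 μM for 2 h at room temperature in 50 mM potassium phosphate, 0.5 mM EDTA, pH 6. Reaction started with 533 μM fresh D-dopachrome methyl ester. Percent inhibition taken from absorbance at 475 nm 2 min after substrate addition.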

pIC50: −log10 of the molar value.

As usually defined, the pIC50 is the negative decadic logarithm of the IC50, by convention in mol/L. For orientation: inhibition means the drop in the measured response relative to a control, in per cent. The low end stands for a weak effect, the high end for a strong effect.

Compound `O=[N+]([O-])c1cc(S(=O)(=O)C(F)(F)F)ccc1Sc1nnc(S)s1` showed a pIC50 in experiment [1] of 5.02.

Turning to `O=Nc1c(-c2ccccc2)cc2ccccn12`, the negative-log IC50 (pIC50) in experiment [1] is 3.92. With `CC(=O)c1cc2ccc(O)cc2oc1=O`, the pIC50 in experiment [1] was 4.34; in experiment [2] it was 3.99.

Regarding `O=C(Oc1ccc(-c2ccccc2)nn1)c1cccs1`, the pIC50 in experiment [1] and in experiment [2] was 7.30 in each case. As to `COc1ccccc1C(=O)n1nnc2ccccc21`, the negative logarithm of the IC50 (pIC50) in experiment [1] is 5.16; in experiment [2], 4.91. For `O=C(NOC(=O)c1ccccc1Br)c1ccc(Cl)cc1`, in that order: 5.55 and 5.38. Regarding `CCOC(=O)/C(C#N)=C/c1ccc(O)cc1O`, the results for the pIC50 in experiment [1] and in experiment [2] were 4.21 and 3.96, respectively.

The compound `Cc1ccc(C(=O)/C=C/Nc2ccc(F)cc2F)o1` showed a negative logarithm of the IC50 (pIC50) in experiment [1] of 4.24.

Take `COC(=O)CSc1nnc(-c2cccs2)n1C`: the pIC50 was 4.73 in experiment [1] and 4.55 in experiment [2]. In experiment [1], `O=[N+]([O-])c1ccc(NCc2ccco2)c2nonc12` showed a negative-log IC50 (pIC50) of 4.22. Consider `S=C(Nc1ccccn1)Nc1ccccc1Cl`, for which the negative-log IC50 (pIC50) in experiment [1] was 5.98; in experiment [2], 6.00.

For the compound `S=C(Nc1ccccc1)Nc1nncs1`, the pIC50 in experiment [1] is 6.52; in experiment [2], 6.38.

In the case of `CCCCOC(=O)Sc1nc2ccccc2o1`, the pIC50 in experiment [1] was 7.10; in experiment [2] it was 6.82. As for `c1ccc(NCn2nnc3ccccc32)nc1`, the inhibition in experiment [3] worked out at 69%.

The compound `O=C(c1ccccc1)c1cc2ccc(O)cc2oc1=O` had a pIC50 in experiment [1] of 4.19.

The record behind these values is ChEMBL document CHEMBL1250419, “An integrative in silico methodology for the identification of modulators of macrophage migration inhibitory factor (MIF) tautomerase activity” (Bioorg Med Chem, 2010).
